From PubChem
V-ATPase pHluor – regulators of yeast V-ATPase proton transport | S. cerevisiae, pHLuorin cytosolic pH fluorescence | response, % at 10 µM | 350,000 tested, 0.37% active | AID 504577; in the data active means response mostly above about 7.3%, no sharp cut-off; inactive means mostly below about 5.4%; further: actives read high
HIF activator – HIF pathway transcriptional activation; U2OS HRE-luciferase reporter, luminescence; normalized: DMSO 0%, desferrioxamine 100%; activation, % at 7.5 µM (by protocol); 300,000 tested, 0.32% active;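 active means mean activation of at least 10% of the iron chelator positive control signal, with at least half of replicates also reaching 10%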
T cruzi inh – blocks replication of Trypanosoma cruzi. 300,000 tested, 1.4% active. inhibition, % (no concentration beside the values). AID 1885. T. cruzi beta-gal in NIH3T3, luminescence, 90 h;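 active means mean inhibition across valid replicates above about 55%, limit read from the data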;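 further: signal also drops with host cell toxicity which is not excluded here; 0% = plate median of DMSO wells and 100% = zero luminescence signal; higher percent means less beta-gal luminescence so fewer parasites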
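assay system = mouse NIH/3T3 fibroblasts infected with β-gal-expressing T. cruzi Tulahuen C4 | input = 5,000 NIH/3T3 host cells per well | buffer or medium = DMEM plus 2% FBS | timing = 3 h host attachment, then at least 90 h co-culture | measured by = GalScreen luminescence, 60 min | evaluation = luminescence reflecting intracellular parasite burden, expressed as percent inhibition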
AI-2 QS mod – Vibrio harveyi AI-2 quorum sensing modulation. activity change, % at 7.5 µM. AID 2094. Vibrio harveyi JMH597 AI-2 luminescence/OD600 ratio, 9 h; stronger effect = lower value; strain lacks LuxN and CqsS sensors; 0 = neutral-control median. 300,000 tested, 0.4% active; in the data active means activity change below about -75%, passing the limit was not always enough;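 further: luminescence divided by OD600 gain over 9 h not by final OD600 alone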
Yeast superoxide – yeast age-related superoxide inhibition as caloric restriction mimetic; S. cerevisiae aged cells, superoxide DHE fluorescence; stronger effect = lower value; superoxide response (% of plate mean), % at 10 µM; 330,000 tested, 0.18% active;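 active means superoxide response under a set limit, about three screen SD below normal, cut at about 65% in these data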;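 further: yeast aged for seven days with compound at 30 °C before DHE staining; 100% = average MFI of all compound-treated wells on the plate with controls excluded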
NRP1-CendR mod – alters CendR peptide binding to human NRP-1; FAM-RPARPAR peptide binding to NRP-1, fluorescence polarization; 360,000 tested, 0.85% active; inhibition, % at 25 µM; AID 602438;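 active means inhibition or corrected inhibition above about 18%, plus a signal ratio from 0.5 to 1.5, limit read from the data, passing the limit was not always enough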
The depositor's hits bear a star; · = not tested or not shown. In the library only some 3% were active in any assay of this set; here they are far more common.

SMILES	V-ATPase pHluor	HIF activator	T cruzi inh	AI-2 QS mod	Yeast superoxide	NRP1-CendR mod
CCOc1cc(C2C(C#N)=C(N)Oc3n[nH]c(-c4ccncc4)c32)cc([N+](=O)[O-])c1O (stereo unspecified)	0	0	8	21	111	32*
COc1ccc(N2C(=O)C3C4C=CC(C5CC45)C3C2=O)c([N+](=O)[O-])c1 (stereo unspecified)	1	0	12	14	111	33*
CCN1CCN(C(c2cc3cccc(C)c3[nH]c2=O)c2nnnn2Cc2ccccc2)CC1 (stereo unspecified)	10	0	-12	14	107	39*
Cc1cc(C)c(Nc2ncccc2C(=O)O)c(C)c1	1	-1	4	-15	112	3
CCn1cc(S(=O)(=O)N2CCN(Cc3ccc(F)cc3)CC2)cn1	3	-1	1	13	106	1
O=C(CC1SC(N2CCCC2)=NC1=O)Nc1ccc(C(=O)Nc2ncccc2O)cc1 (stereo unspecified)	3	20*	-11	16	97	-1
CCCCN(C)CCCNC(=O)c1ccc2c(c1)N(CC)C(=O)c1ccccc1S2=O (stereo unspecified)	1	0	61*	11	103	4
COc1ccc(-c2nnc(SCC(=O)N3CCN(c4ccccc4)CC3)o2)cc1OC	3	0	-12	18	85	-15
COCCN1C=C2C(=O)C(C)(OC(=O)C3CCCC3)C(=O)C(c3ccccc3)=C2C=C1CCCC(=O)OC (stereo unspecified)	5	0	1	32	100	26*
CC(C)(C)NC(=O)C(c1ccc(O)cc1)N(C(=O)CCC(=O)Nc1nccs1)c1ccccc1F (stereo unspecified)	-2	0	-1	34	88	29*
CCc1c(C)nc2ncnn2c1NC1CCCc2ccccc21 (stereo unspecified)	13*	0	2	14	112	4
C#CCOCCOCCOCCNc1nc(N2CCN(C(=O)[C@H](CCCCN)n3cc(CN)nn3)CC2)nc(N2CCN(C(=O)[C@H](CCCCN)n3cc(CN)nn3)CC2)n1	1	·	·	·	109	32*
Cc1nc2ccccc2c(=O)n1/N=C/c1ccc2ccccc2c1O	2	11*	24	9	115	-16
Cc1cc2nc(-c3ccc(SCc4ccc(C#N)cc4)nc3)[nH]c2cc1C	3	1	56*	-1	116	-12
CCN1/C(=C/C(C)=O)Sc2ccc(OC)cc21	-3	-1	8	14	98	4
c1ccc(-c2cnnc(-c3ccccn3)n2)cc1	3	1	-14	11	103	5
CCOc1ccc(CCN2C(=S)N([C@@H](CC(C)C)CN3CCCC3CN3C(=S)NC[C@@H]3CC(C)C)C[C@@H]2Cc2ccc(O)cc2)cc1 (stereo partly specified)	3	·	·	·	·	-5
COC(=O)N(C)C[C@@H]1OCc2cnnn2CCCC(=O)N([C@@H](C)CO)C[C@H]1C	-2	·	·	·	·	2
O=C(/C=C/c1ccccc1Cl)NCCc1ccccc1	4	3	22	-34	110	0
CC(=O)Nc1ccc(NC(=O)c2ccc(NS(=O)(=O)c3cc(C(C)(C)C)ccc3C)cc2)cc1	1	0	2	8	90	-5
CCN(CC)C(=O)c1cccc(-c2csc(C(NC(C)=O)c3cccc(OC)c3)n2)c1 (stereo unspecified)	·	·	·	·	·	22*
O=C(Nc1ccccc1)Nc1ccc(Cl)c([N+](=O)[O-])c1	0	3	35	-102*	93	-3
Cc1cc(C)c2nc(NNC(=O)c3ccc(S(=O)(=O)N4CCCC(C)C4)cc3)sc2c1 (stereo unspecified)	1	26*	61*	91	118	-4
CNC(=O)C(=O)NCC1OCCN1S(=O)(=O)c1ccc([N+](=O)[O-])cc1 (stereo unspecified)	2	0	21	40	123	-2
Cc1cccc2nc(CNC(=O)CC3C(=O)NCCN3Cc3cccc(F)c3)cn12 (stereo unspecified)	-5	-1	58*	11	95	-3
SMILES	V-ATPase pHluor	HIF activator	T cruzi inh	AI-2 QS mod	Yeast superoxide	NRP1-CendR mod
O=C(/C=C(\c1ccc(Cl)cc1)n1cncn1)c1ccc(Cl)cc1	0	0	65*	19	94	-10
Cc1ccc(-n2ncc(C(=O)Nc3cc(Cl)ccc3C)c2C2CCNCC2)cc1C	32*	0	19	17	120	1
O=C(CSc1nnc(-c2cccnc2)o1)Nc1ccc(F)cc1	-1	·	·	·	·	8
Cc1cccc(Cc2cccc(C)c2O)c1O	·	·	·	·	·	2
COC(=O)NCC(c1cccnc1)N1CCN(c2ccccc2)CC1 (stereo unspecified)	-1	0	27	42	103	-5
CCC(C)NC(=O)c1ccc(NS(=O)(=O)c2ccc3[nH]c(=O)[nH]c3c2)cc1 (stereo unspecified)	-1	0	-7	6	99	4
CCc1ccc(OCCNC(=O)c2cccs2)cc1	-2	-7	0	-79*	106	-9
Cc1ccc(NS(=O)(=O)c2ccc(Cl)c(C(=O)Nc3ccccc3-c3nc4ccccc4[nH]3)c2)cc1C	-1	0	68*	21	103	-2
O=C(Cc1ccccc1F)Nc1cc(S(=O)(=O)N2CCOCC2)ccc1N1CCOCC1	5	·	·	·	75	-4
O=C(NCCNC(=O)c1cnccn1)c1ccc(Cl)c(Cl)c1	-1	-1	-6	22	98	4
CC(C)CN(C(=O)c1ccc([N+](=O)[O-])s1)c1c(N)n(Cc2ccccc2)c(=O)[nH]c1=O	0	0	64*	·	118	-20
CSc1nc(SCC(=O)NC(c2ccccc2)c2ccccc2)c2c3c(sc2n1)CN(C)CC3	4	0	64*	28	104	-10
NC(=S)Nc1cccc(Cl)c1	2	-1	-11	2	112	-1
O=C(Nc1ccccc1-c1nnn(CC(=O)N2CCc3ccccc3C2)n1)C1CCC1	6	0	20	14	103	28*
Clc1ccc(OCCn2ccnc2)c2ccccc12	2	0	70*	47	90	2
CCCCCC1CCC(c2n[nH]c(=S)n2C)CC1 (stereo unspecified)	-1	0	70*	22	142	5
Cc1ccccc1OCC1Cc2c(nc(N)c(C#N)c2N)O1 (stereo unspecified)	1	·	·	·	89	53*
O=C(O)C[C@H]1c2cc(F)ccc2S(=O)(=O)N1C1CCCCC1	0	1	-8	7	102	25*
COc1ccccc1NC(=O)c1ccc(Br)o1	-6	0	-26	10	121	9
